According to ChEMBL document CHEMBL4513216, “Probing the Open Global Health Chemical Diversity Library for Multistage-Active Starting Points for Next-Generation Antimalarials” (ACS Infect Dis, 2020):

test: Toxicity liver stage against HepG2, at 10uM; format: cell-based; parameters: test concentration 10 uM, cell line HepG2-A16-CD81EGFP; conditions: human, HepG2-A16-CD81EGFP cells; read-out: INHIBITION
Summary of the method: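 Uninfected HepG2-A16-CD81EGFP cells, 3 × 10^3 per well, 1536-well, plated on prespotted compound at 10 μM final, parasite-free screening media added to match infected plates; puromycin 10 μM positive, DMSO 0.5% negative; run in parallel with 48 h PbLuc assay at 37 °C, 5% CO2; viability by CellTiter-Glo luminescence, normalized to controls.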

| SMILES | cytotoxicity at 10 µM [%] |
| --- | --- |
| COCC(=O)N[C@H]1C[C@@H](Cc2cc(CN3CCCCC3)on2)C1(C)C | -8.12 |
| Cc1cccc(CNC[C@H]2Cn3ccnc3CO2)n1 | 3.15 |
| CCOc1cc(N2CCN(C(=O)c3ccc(OC)cc3)CC2)nc(C)n1 | -10.2 |
| Cc1ccc(-c2csc3c(=O)[nH]c(N4CCCC(C(N)=O)C4)nc23)cc1 (stereo not given) | -3.09 |
| Cc1ccc(S(=O)(=O)NCC(O)c2ccoc2)s1 (stereo not given) | -8.18 |
| CCn1c2c(ccc1=O)CC(N)CC2 (stereo not given) | -1.72 |
| O=C(NCC1CC1)C1CCC2(CCNCC2)C1 (stereo not given) | 1.91 |
| CC[C@@H]1N(CC2CCC2)CCC[C@]12CCC(=O)N2Cc1ccncc1 | 7.12 |
| CCN1CCC2(CC1)CN(CCO)c1ccccc12 | -0.173 |
| CO[C@@H]1CCN(c2ncccn2)[C@H]1Cc1ccccc1 | -0.651 |
| O=C1CC(c2ccsc2)c2sc(C(=O)O)c(-c3ccc(F)cc3)c2N1 (stereo not given) | 4.4 |
| COc1ccc(-n2ncc(C(=O)NCC3COC(C)(C)O3)c2N)cc1 (stereo not given) | 3.97 |
| O=C(CCn1cc(Cl)cn1)Nc1ccc2c(c1)OCCO2 | -2.18 |
| Cn1nc(C(=O)N2CCOCC2)cc1C(=O)Nc1ccc(Cl)cc1Cl | -7.41 |
| Cc1ccnn1C(C)C(=O)Nc1cc(-c2ccncc2)[nH]n1 (stereo not given) | -10.7 |
| CNc1ccc(C2CN(c3nc(C)cc(C)n3)CCO2)nc1 (stereo not given) | 0.575 |
| Cc1cc(-c2ccc(=O)n(C3CCN(S(C)(=O)=O)CC3)n2)c(C)o1 | 3.62 |
| O=C(O)[C@@H]1CCN(C(=O)c2ccccn2)[C@@H]1c1ccc(F)cc1 | 4.16 |
| CC(C)N1CCC(c2n[nH]cc2S(C)(=O)=O)CC1 | -7.22 |
| CC(=O)N1CCN(C(=O)C2CCN(c3cccnn3)C2)CC1 (stereo not given) | -17.6 |
| CCC(CC)C(=O)N1CCN(Cc2cc(-c3ccncc3)nn2C)CC1 | -27.9 |
| CCNc1nnc(SCc2nnc(C(C)(C)C)o2)s1 | -1.79 |

| SMILES | cytotoxicity at 10 µM [%] |
| --- | --- |
| COc1cccc(C(C)N2CCN(S(=O)(=O)CCCF)CC2)c1 (stereo not given) | 2.5 |
| CCN1CCN(C(=O)c2cc(F)cc3nc(C)c(C)nc23)CC1 | -2.25 |
| CC(C)CNC(=O)Nc1cccc(OCC#N)c1 | -0.353 |
| CN(CC(=O)Nc1nc2c(s1)CCC2)C(=O)c1cccs1 | -10.3 |
| CCn1nc(C)c(CNC(=O)NCC(C)(O)c2ccc(C)o2)c1C (stereo not given) | 10.5 |
| COc1c(C)cnc(CNC(=O)c2cnc3onc(C)c3c2)c1C | 26.3 |
| c1ccc(NCc2cccc(OCCN3CCOCC3)c2)nc1 | 0.174 |
| O=C(NCc1ccccc1CN1CCCC1=O)Nc1nncs1 | -2.82 |
| CCc1noc(C)c1C(=O)Nc1cnn(CC(=O)NC2CCCC2)c1 | -3.08 |
| O=C(NCc1cccc(F)c1)NC1CCCN(c2ncccn2)C1 (stereo not given) | -0.7 |
| CCOc1ncccc1NC(=O)c1cc(C)sc1C | -6.81 |
| CC(C)CC(=O)N1CCCC1c1ccsc1 (stereo not given) | 2.96 |
| Cc1cc(N2CCOCC2)ccc1NC(C)c1nc(C(C)C)no1 (stereo not given) | -12.3 |
| CC(C)c1nc2c(n1C)CCN(CCS(=O)(=O)c1ccccc1)C2 | 5.11 |
| Cc1cc(C(=O)N2CCC(NC(=O)c3cccnc3)CC2)c(C)o1 | -2.44 |
| COC(=O)c1ccccc1NS(=O)(=O)c1c(C)nn(C)c1C | -4.12 |
| Cc1cc(NCC(=O)NCC(F)(F)F)nc(-c2ccncc2)n1 | 6.45 |
| CC(C)Cc1nc(COc2ccc(N(C)C(N)=O)cc2)no1 | 30.5 |
| CC(C)c1nnc(CN(C)C(c2ccc(F)cc2)c2cccnc2)o1 (stereo not given) | 4.11 |
| Cc1c(Cl)cccc1S(=O)(=O)NCc1cnc(N(C)C)n1C | -6.31 |
| NC(=O)CN(Cc1ccc(Br)cc1)C(=O)c1cccnc1 | 9.49 |
| Cc1cccc(NC(=O)N(CCC(F)(F)F)C[C@H](O)CO)c1 | 4.3 |

| SMILES | cytotoxicity at 10 µM [%] |
| --- | --- |
| CCCn1ccc2cc(NC(=O)CC3CCCO3)ccc21 (stereo not given) | -3.45 |
| COc1ccccc1CN(Cc1nc(CC(C)C)no1)C1CC1 | 4.93 |
| CC(O)CN1CCN(C(=O)CCOc2ccccc2F)CC1 (stereo not given) | 3.66 |
| Cc1nc(C2CCCN2C(=O)CCCOc2cccc(F)c2)no1 (stereo not given) | 5.09 |
| Cc1ccc(C(=O)NCCS(C)(=O)=O)c(=O)[nH]1 | -9.32 |
| CC(=O)Nc1c(C)cnn1Cc1cc(F)ccc1F | 25.3 |
| FC(F)(F)COCCN1CCCC(c2noc(C3CC3)n2)C1 (stereo not given) | 3.3 |
| O=C(NCc1ccccc1CN1CCC(O)CC1)Nc1ccncc1 | -13.1 |
| Fc1ccc2c(c1)C(NCc1nnc3n1CCCCC3)CCCO2 (stereo not given) | -9.52 |
| Cc1cc(CN(C)C(=O)C2CCCN(C(=O)c3cccs3)C2)no1 (stereo not given) | -17 |
| CS(=O)(=O)NCC1CCCN(C(=O)Nc2cccnc2N2CCCC2)C1 (stereo not given) | 3.85 |
| CC(C)NC(=O)Nc1ccc(CS(=O)(=O)C(C)(C)C)cc1 | -1.97 |
| COCCN1C(=O)CC(N2CCN(c3ccc(OC)cc3)CC2)C1=O (stereo not given) | -12.6 |
| O=C(O)c1cc(-c2cncnc2)cc(S(=O)(=O)N2CCCCCC2)c1 | 5.38 |
| CCC(=O)N1CCCC(c2nc(-c3cccnn3)no2)C1 (stereo not given) | -6.45 |
| O=C(O)[C@@H]1CN(C(=O)CSCC2CC2)C[C@H]1c1ccncc1 | -17.6 |
| CN(C)S(=O)(=O)NCc1cccnc1Oc1ccc(F)c(F)c1 | 3.05 |
| CCc1ccc(CN2CCC(c3ccccc3C(=O)O)C2)nc1 (stereo not given) | 1.69 |
| CCC(=O)N1CCCC(C(=O)NCc2noc(Cc3ccccc3)n2)C1 (stereo not given) | -1.15 |
| CCn1c(CN(C)C)nnc1C1CCN(Cc2ccc(Cl)cc2F)CC1 | -2.53 |
| Cc1ccc(N2CCC(C(=O)O)(n3ccc(C(C)C)n3)CC2)nn1 | -3.64 |
| COc1ccnc(N2CCC3(CC2)[C@H](O)C[C@@H]3OCCN(C)C)n1 | 1.03 |

| SMILES | cytotoxicity at 10 µM [%] |
| --- | --- |
| COc1ccccc1-n1nc(CC(C)C)nc1Cc1nnc(N)s1 | 6.17 |
| Cc1c(NC(=O)N(C)CCCc2cnn(C)c2)cnn1C | -1.23 |
| NC(=O)N1CCCC(c2nc(-c3cccnn3)no2)C1 (stereo not given) | -1.31 |
| CCC[C@H]1CN(C(=O)CCn2ccccc2=O)C[C@@H]1NS(C)(=O)=O | 5.35 |
| CC(C)S(=O)(=O)N1CCCC(c2cccc(C(=O)O)c2)C1 (stereo not given) | -2.18 |
| Cc1ccc(C2(CN(C)Cc3snnc3C)CCNCC2)nc1 | -0.355 |
| Cc1nc(-c2c(-c3ccccc3)ncn2[C@H]2C[C@@H](C(=O)O)N(C)C2)co1 | 0.024 |
| CNCCN1C(=O)CC[C@H]2CN(c3ncc(F)cn3)CC[C@H]21 | 1.68 |
| O=C(O)c1cc2n(n1)CCCN(C(=O)CCc1c[nH]c3ccccc13)C2 | 3.77 |
| CC(c1nccs1)N(C)Cc1ccc(CCC(C)(C)O)cc1 (stereo not given) | 2.55 |
| COCCN1CCCC2(CCN(c3cc(C)c(C#N)c(C)n3)C2)C1=O (stereo not given) | 2.7 |
| CCCn1cc(-c2cc(C(=O)N(C)C)c3cccc(C)c3n2)cn1 | 5.11 |
| CN(Cc1cnc(N)nc1)CC1CCCN(CCc2ccc(Cl)cc2)C1 (stereo not given) | -0.849 |
| COCCN(Cc1sccc1C)C(=O)C1CCN(C(C)C)CC1 | -2.72 |
| N#Cc1cccc(C(=O)N2CCCC(C(=O)CCc3ccccc3)C2)c1 (stereo not given) | 0.488 |
| CN(CCCc1cnn(C)c1)C(=O)C1CCC(=O)N(C2CCCC2)C1 (stereo not given) | 5.89 |
| CS(=O)(=O)NCCC1CN(Cc2ccccc2F)CCO1 (stereo not given) | -7.31 |
| Cc1cc(C)c2nc(CN[C@H]3CCCNC3)cc(O)c2c1 | 4.09 |
| CCS(=O)(=O)N1CCN(c2cc(-n3cnc(C)c3C)nc(C)n2)CC1 | 0.599 |
| Cc1nc(N2CCCCC2)ncc1C(=O)N1CC(C)(C)[C@@](C)(O)C1 | 1.41 |
| COc1cccc(CN2CCC(c3nccn3C(C)C)CC2)c1 | -8.37 |
| Cc1cc(C)c(C(=O)N2CCOCC2c2c(C)n[nH]c2C)o1 (stereo not given) | -4.01 |

| SMILES | cytotoxicity at 10 µM [%] |
| --- | --- |
| CN(Cc1ccccc1)CC(O)Cn1cnc2cc(F)ccc2c1=O (stereo not given) | -5.28 |
| O=C(NCC1CCOC1)Nc1ccc(Oc2cccc(F)c2)nc1 (stereo not given) | -5.01 |
| Cc1ccc(-c2cc(C(=O)NCCN3CCCS3(=O)=O)[nH]n2)cc1 | -7.57 |
| O=S(=O)(CCN1CCCCC1Cn1cncn1)c1ccccc1 (stereo not given) | 10.4 |
| CCc1n[nH]c(C2CN(C(=O)c3cnn(CC)c3)CCO2)n1 (stereo not given) | -2.87 |
| Cc1nc(CN(C)C2CCN(CCc3ccc4c(c3)CCO4)C2)no1 (stereo not given) | -12 |
| CN(Cc1coc(-c2ccccc2)n1)CC1CCCN1c1cccnn1 (stereo not given) | -10.4 |
| CCc1nc(CN2CCCN(C(=O)c3occc3C)CC2)cs1 | -21.9 |
| O=C(NCCn1nc2ccccn2c1=O)c1cc(-c2ccccc2)[nH]n1 | -28.5 |
| Cc1cn2nc(N3CCCC3Cn3cncn3)sc2n1 (stereo not given) | -18.3 |
| O=C(CCSc1ccccc1)NS(=O)(=O)c1ccc2c(c1)OCCO2 | -5.69 |
| CC(=O)N1CCN(C(=O)CCCc2nc(C(C)C)no2)CC1 | -9.34 |
| COc1ccc(OCCN(C)C(=O)NC(C)c2nncn2C)cc1 (stereo not given) | 1.08 |
| O=C(NC1COC2(CCN(Cc3ccccn3)CC2)C1)c1ccccn1 (stereo not given) | -4.74 |
| Cn1cncc1C(=O)N1CCOC2(COCCN(CC3CC3)C2)C1 (stereo not given) | 9.17 |
| CCN1CC2(CC1=O)CN(Cc1ccccn1)CCN(C(C)=O)C2 (stereo not given) | -1.07 |
| COCC1CN(Cc2ccc(C)o2)Cc2nnn(CC3CC3)c21 (stereo not given) | -9.96 |
| O=C(NCC1CC1)c1n[nH]c2c1CNCC2 | 4.14 |
| c1ccc(CN2CCN3C[C@H](Oc4cncnc4)C[C@H]3C2)nc1 | -99.8 |
| CNC(=O)[C@@H](C1CCCCC1)N1CCC[C@H]1C(=O)N(C)CCN(C)C | -0.39 |
| Cc1ccc(CN2CC[C@@H](NS(C)(=O)=O)[C@@H]2Cc2ccncc2)o1 | -3.18 |
| CCn1cc(-n2cc3nc(N)[nH]cc-3c2=O)cn1 | 3.15 |
